# High-throughput results from PubChem.
# CDK5 inh: blocks human CDK5/p35 kinase activity. inhibition, % at 10 µM. Recombinant CDK5/p35, ADP-Glo luminescence, 60 min. Q00535+Q15078. AID 488839. 0.01% of 330,000 active;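 active = highest replicate inhibition of at least 50% and at least 75% of replicates reaching 50%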;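 note: plate controls were DMSO neutral control for no effect and GW8510 at 10 µM for full effect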
# dFosB act: mouse delta FosB homodimer activation. P13346. purified delta FosB, TAMRA-CDK5 oligo fluorescence polarization; percent of positive-control signal above neutral wells. activation, % at 25 µM. 0.99% of 340,000 active;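 active = mean activation above about 17%, with every replicate also reaching it, limit read from the data, passing the limit was not always enough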
# Target sequence (P13346 whole entry, looked up): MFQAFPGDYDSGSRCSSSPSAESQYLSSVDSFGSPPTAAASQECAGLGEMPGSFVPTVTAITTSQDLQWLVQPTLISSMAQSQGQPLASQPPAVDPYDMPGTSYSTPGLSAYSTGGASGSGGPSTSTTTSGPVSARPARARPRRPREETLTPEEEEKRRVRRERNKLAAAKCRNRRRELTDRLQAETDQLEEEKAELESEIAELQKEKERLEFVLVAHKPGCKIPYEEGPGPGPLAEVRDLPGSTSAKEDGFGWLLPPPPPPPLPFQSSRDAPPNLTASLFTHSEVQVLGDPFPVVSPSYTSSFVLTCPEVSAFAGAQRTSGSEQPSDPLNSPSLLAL
# SR-BI DiI-HDL act: enhances SR-BI lipid uptake from DiI-HDL; CHO ldlA[mSR-BI] cells, DiI-HDL uptake fluorescence, 3 h; 100 = double the neutral-control signal; 0.096% of 320,000 active; activation, % at 12.5 µM;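 active = mean replicate activation of at least 60% and every replicate at or above 60%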;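 note: 0% = median plate neutral-control signal and 100% = twice that signal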
#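 Assay system: CHO ldlA[mSR-BI] cells, LDL receptor-null, SR-BI overexpressing; medium: Ham's F12 with 0.5% BSA, HEPES 25 mM, pH 7.4; also added: DiI-HDL 10 µg/mL; timing: 3 h uptake period with compound, 37 °C; signal: DiI fluorescence, bottom read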
# SR-BI DiI inh: inhibitors of mouse SR-BI mediated HDL lipid uptake; Q61009; ldlA[mSR-BI] CHO cells, DiI-HDL uptake fluorescence, 3 h; inhibition, % at 12.5 µM; 0.96% of 320,000 active; AID 488896;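 active = mean replicate inhibition of at least 70% and a set share of replicates each scoring 70 or more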;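 note: 0% = median of neutral control wells and 100% = median of positive control wells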
# The depositor's hits bear a star; ? = inconclusive; nt = no result given. Only some compounds are listed: those with a hit (about 2% of all), similar ones and a draw of the others.
SMILES,CDK5 inh,dFosB act,SR-BI DiI-HDL act,SR-BI DiI inh
CC(C)(C)OC(=O)NCCCCCc1cn([C@@H](CO)C(=O)NCCCCCCCCCCC(=O)N2CCN(C(=O)OC(C)(C)C)CC2)nn1,1,-19,-48,48
COc1cc(C(=O)OCc2csc(CC(=O)Nc3ccccc3C)n2)ccc1OCC(C)C,-2,-13,-70,?
O=C(COc1ccc(/C=N/NS(=O)(=O)c2ccccc2)cc1)Nc1cccc(Cl)c1,0,4,-75,75*
COc1ccc(-c2csc(Nc3ncccc3C)n2)cc1OC,0,-3,-72,72*
COCCN(C(=O)COC(=O)c1nc(Cl)ccc1Cl)c1c(N)n(Cc2ccccc2)c(=O)[nH]c1=O,0,-5,23,-23
CCOc1ccc(NC(=O)CN(C)C(=O)c2cccnc2Sc2ccc(C)c(C)c2)cc1OCC,0,-11,-40,40
Cc1cc(C)c(NC(=O)CSc2nc3ccc(NC(=O)CSc4nnnn4-c4ccccc4)cc3s2)c(C)c1,1,-7,-77,77*
O=C(Nc1ccc(N2CCCCC2)c(Cl)c1)c1ccc(N2CCOCC2)c([N+](=O)[O-])c1,-1,-3,-87,87*
CCOc1cc(/C=C/C(=O)OCC(=O)NC2CCS(=O)(=O)C2)ccc1OCc1ccccc1 (stereo not drawn),1,-2,-73,73*
CCN(CC)S(=O)(=O)c1ccc(-c2nnc(SCc3nnc(-c4ccc(C)cc4)o3)n2CC)cc1,-5,-3,-72,72*
CCN1CCN(Cc2ccc(NC(=O)c3cc(NC(=O)C4=NN(c5ccccc5)C(=O)C4)cc(OC)c3)cc2C(F)(F)F)CC1,1,60*,-30,30
CN(C)c1nc(Nc2ccc(F)cc2)nc(Oc2ccc(F)cc2)n1,1,2,-33,33
CC(=O)c1c(C)[nH]c(C(=O)Nc2ccc(C)c(C)c2)c1C,0,-14,-40,40
COc1ccc(NC(=O)Nc2ccc3c(c2)C(=O)N([C@H](C)CO)C[C@H](C)[C@@H](CN(C)C(=O)Nc2ccc(OC)cc2)O3)cc1,0,0,-10,10
NC(=O)N(N)c1nc(N2CCCC2)nc(N2CCCC2)n1,0,-2,16,-16
Cc1cc(-c2cc(-c3ccc(Cl)cc3)on2)nc(NC2CCCC2)n1,1,1,-10,10
COc1cccc(/C=N/Nc2nc(Nc3ccc([N+](=O)[O-])cc3)nc(N3CCCC3)n2)c1O,-1,67*,-87,87*
Cc1ccc2[nH]c3nc(N/N=C/c4cccc(O)c4)nnc3c2c1,-1,21*,12,-12
COc1ccc(/C=C/C(=O)OCC(=O)c2ccc(S(=O)(=O)N3CCCCC3)cc2)cc1OC,0,84*,-50,50
C=C(CN(C)C)C(=O)c1ccc2c(c1)OCO2,0,0,-109,109*
CC(C)c1ccc(/C=N/NC(=O)c2cccc(S(=O)(=O)N3CCOCC3)c2)cc1,-1,-3,-71,?
O=c1[nH]c(N/N=C\c2ccc3c(c2)OCO3)nc2ccccc12,-2,34*,4,-4
CCCC(=O)Nc1c(-c2ccccc2)c(=O)c(C)nn1-c1ccc(C)cc1,-3,-3,315*,-315
Clc1ccc(-c2nnc(-c3ccccc3)nc2-c2c[nH]c3ccccc23)cc1,2,1,-33,33
COc1ccc(/C=N/Nc2nncc3ccccc23)c(OC)c1,-1,-2,-76,76*
SMILES,CDK5 inh,dFosB act,SR-BI DiI-HDL act,SR-BI DiI inh
O=C(Nc1ccccc1)c1ccc2c(c1)OCCO2,5,2,8,-8
CCOc1ccccc1/C=N/NC(=O)c1cccc(Cl)c1,2,1,-86,86*
O=C(Nc1ccc(N2CCCC2)cc1)c1ccc(Br)cc1,0,59*,-76,76*
COCCNc1nnc(SCC(=O)Nc2sc3c(c2C(=O)c2ccccc2)CCCC3)s1,-7,-12,-75,75*
CN(C)C(=O)CCc1ccc2c3c([nH]c2c1)[C@]1(C)[C@@H](C(=O)N2CCOCC2)C[C@H](CC(=O)NCCN2CCOCC2)C(=O)N1CC3,1,-1,-4,4
CCOc1ccc2oc(C(=O)N(C)CC(=O)Nc3ccc(OCC)c(OCC)c3)c(C)c2c1,1,-27,-82,82*
CN1OC[C@@H]2CN(C(=O)CCc3ccccc3)[C@H](c3cccc(-c4ccccc4)c3)C[C@@H]21,-2,-19,7,-7
O=C(CSc1nnc(-c2ccccc2O)n1Cc1ccccc1)NNC(=O)c1ccccc1O,-1,-11,-88,88*
